Three molecules from PubChem BioAssay can be followed below.

This is one part of the list. Calls of active or inactive are those of the source.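 How the source made its calls: active means mean inhibition across replicates above the hit cutoff set in the primary screen (cut at about 30% in these data); inactive means the rest.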

The assay deals with (Lyso)-N-acylphosphatidylethanolamine lipase (Mus musculus) (UniProt Q8VD66). Description: mouse ABHD4 hydrolase blockers, triplicate – biochemical, fluorescence polarization, confirmation (AID 720658). The following applies: purified mABHD4, FP-Rh probe fluorescence polarization; at 8.92 µM; hits give high values. An outline of the steps: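 Test system: wild-type mouse ABHD4. Medium: HEPES-saline buffer with 0.01% Pluronic F-127. Doses: single nominal compound dose 8.92 µM, 0.89% DMSO final. Timing: pre-incubation 45 min, probe exposure 60 min, 25 °C. Technique: FP readout, ex 525 nm, em 598 nm. Control set: S159A mutant ABHD4 plus DMSO as 100%, wild-type plus DMSO 0%.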
Sequence of (Lyso)-N-acylphosphatidylethanolamine lipase (Mus musculus) (Q8VD66 whole entry, looked up): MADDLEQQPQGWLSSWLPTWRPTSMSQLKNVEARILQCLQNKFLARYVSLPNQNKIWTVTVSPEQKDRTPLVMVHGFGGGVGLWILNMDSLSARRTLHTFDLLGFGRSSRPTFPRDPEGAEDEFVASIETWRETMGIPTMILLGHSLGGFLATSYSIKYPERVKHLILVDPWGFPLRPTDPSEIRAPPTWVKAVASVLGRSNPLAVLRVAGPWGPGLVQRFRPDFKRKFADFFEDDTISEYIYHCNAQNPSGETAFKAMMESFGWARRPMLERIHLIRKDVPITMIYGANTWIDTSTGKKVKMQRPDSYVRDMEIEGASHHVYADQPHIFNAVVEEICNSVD
In general terms: In fluorescence polarisation assays a small probe gives low polarisation when free and higher when bound to something large.
`O=C(c1cccnc1)N(c1cc2sc(=O)oc2c2ccccc12)S(=O)(=O)c1ccccc1`: the inhibition is 17.6% (inactive).
For `Oc1ccc(CNc2ccccc2O)cc1` the value was 37.2% (active); for `Cc1cccc(N2CCN(c3ccc(NC(=O)/C=C\C(=O)O)cc3)CC2)c1`, 0.64% (inactive).

The term inhibition denotes how much of the control response was suppressed.
